Results as given in ChEMBL document CHEMBL1140864, “The synthesis of ursolic acid derivatives with cytotoxic activity and the investigation of their preliminary mechanism of action” (Bioorg Med Chem, 2009).

How the values were obtained:
SK-OV-3 [1] = test: Antiproliferative activity against human SKOV3 cells after 96 hrs by MTT assay; type: functional, cell-based; details: SK-OV-3, 96 h
Procedure, shortened: (§1)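 Cells grown in RPMI 1640 with 10% FBS and penicillin/streptomycin at […] °C, 5% CO2. Trypsinised cells seeded at 1.0–2.0 × 10³ per well overnight, then exposed to a concentration range in medium for 96 h. MTT (1 mg/mL) added for 4 h, formazan dissolved in DMSO, read at 490 nm. IC50 is the concentration that cuts cell number to 50%; at least three repeats.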

HeLa [2] = test: Cell cycle arrest in human HeLa cells by accumulation at S phase at 5.0 uM after 24 hrs using PI staining by flow cytometry; type: functional
Procedure, shortened: (§2)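 HeLa cells exposed for 24 h to 2.5, 5.0 or 10.0 µM; vehicle control 0.1% DMSO. Cellular DNA stained with propidium iodide, and cell-cycle phase fractions measured by flow cytometry. Experiments done three times.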

HeLa [3] = test: Cell cycle arrest in human HeLa cells by accumulation at G1 phase at 10.0 uM after 24 hrs using PI staining by flow cytometry; type: functional; procedure, shortened: as §2
HeLa [4] = test: Cell cycle arrest in human HeLa cells by accumulation at G2/M phase at 10.0 uM after 24 hrs using PI staining by flow cytometry; type: functional; procedure, shortened: as §2
SK-OV-3 [5] = test: Antiproliferative activity against human SKOV3 cells at 10 uM after 96 hrs by MTT assay; type: functional; details: SK-OV-3, 96 h
Procedure, shortened: (§3)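 Same MTT set-up (RPMI 1640/10% FBS, 1.0–2.0 × 10³ cells per well, 96 h exposure, 4 h MTT, formazan in DMSO read at 490 nm). Value is the percent inhibition at a single 10 µM concentration. Experiments repeated at least three times.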

HeLa [6] = test: Cell cycle arrest in human HeLa cells by accumulation at S phase at 10.0 uM after 24 hrs using PI staining by flow cytometry; type: functional; procedure, shortened: as §2
HeLa [7] = test: Induction of apoptosis in human HeLa cells assessed as apoptotic cells at 10 uM by flow cytometry; type: functional
Procedure, shortened: (§4)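 HeLa cells given 2.5, 5.0 or 10.0 µM and stained with propidium iodide. Apoptotic cells counted by flow cytometry as nuclei with sub-diploid DNA content, the region below the G1 peak; untreated cells served as control. Run three times.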

BGC-823 [8] = test: Antiproliferative activity against human BGC823 cells at 10 uM after 96 hrs by MTT assay; type: functional; details: BGC-823, 96 h; procedure, shortened: as §3
HeLa [9] = test: Cell cycle arrest in human HeLa cells by accumulation at G1 phase at 5.0 uM after 24 hrs using PI staining by flow cytometry; type: functional; procedure, shortened: as §2
HeLa [10] = test: Cell cycle arrest in human HeLa cells by accumulation at G2/M phase at 5.0 uM after 24 hrs using PI staining by flow cytometry; type: functional; procedure, shortened: as §2
HeLa [11] = test: Antiproliferative activity against human HeLa cells after 96 hrs by MTT assay; type: functional, cell-based; procedure, shortened: as §1
HeLa [12] = test: Induction of apoptosis in human HeLa cells assessed as sub-diploid DNA content after 24 hrs by flow cytometry; type: functional, cell-based; procedure, shortened: as §4
HeLa [13] = test: Cell cycle arrest in human HeLa cells by accumulation at G2/M phase at 2.5 uM after 24 hrs using PI staining by flow cytometry; type: functional; procedure, shortened: as §2
BGC-823 [14] = test: Antiproliferative activity against human BGC823 cells after 96 hrs by MTT assay; type: functional, cell-based; details: BGC-823, 96 h; procedure, shortened: as §1
HeLa [15] = test: Antiproliferative activity against human HeLa cells at 10 uM after 96 hrs by MTT assay; type: functional; procedure, shortened: as §3
HeLa [16] = test: Cell cycle arrest in human HeLa cells by accumulation at G1 phase at 2.5 uM after 24 hrs using PI staining by flow cytometry; type: functional; procedure, shortened: as §2
HeLa [17] = test: Cell cycle arrest in human HeLa cells by accumulation at S phase at 2.5 uM after 24 hrs using PI staining by flow cytometry; type: functional; procedure, shortened: as §2
HeLa [18] = test: Induction of apoptosis in human HeLa cells assessed as DNA fragmentation after 24 hrs by agarose gel electrophoresis; type: functional, cell-based
Procedure, shortened: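 HeLa cells treated for 24 h, washed twice in PBS and lysed in 100 mM NaCl, 10 mM Tris–HCl pH 8.0, 25 mM EDTA, 0.1 mg/ml proteinase K at 50 °C for 12 h. DNA taken through phenol/chloroform/isoamyl alcohol and chloroform/isoamyl alcohol extraction, centrifuged at 12,000g for 30 min, then run on an agarose gel to look for laddering.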

Row | SMILES | IC50 (SK-OV-3 [1]) | inhibition at 10 µM (SK-OV-3 [5]) | inhibition at 10 µM (BGC-823 [8]) | IC50 (HeLa [11]) | IC50 (BGC-823 [14]) | inhibition at 10 µM (HeLa [15]) | further results
1 | CC(=O)OCCNC(=O)[C@]12CC[C@@H](C)[C@H](C)[C@H]1C1=CC[C@@H]3[C@@]4(C)CC[C@H](OC(C)=O)C(C)(C)[C@@H]4CC[C@@]3(C)[C@]1(C)CC2 | 6.09 µM | 54.8% | 42% | 1.13 µM | > 10 µM | 73.5% | Activity (HeLa [2]): 45.9%; Activity (HeLa [3]): 51.1%; Activity (HeLa [4]): 4.2%; Activity (HeLa [6]): 44.8%; Activity (HeLa [7]): 35.3%; Activity (HeLa [9]): 41.8%; Activity (HeLa [10]): 12.3%; Activity (HeLa [12]): Dose-dependent effect; Activity (HeLa [13]): 9.2%; Activity (HeLa [16]): 41.1%; Activity (HeLa [17]): 49.8%; Activity (HeLa [18]): Dose-dependent effect
2 | CC(O)C(NC(=O)[C@]12CC[C@@H](C)[C@H](C)[C@H]1C1=CC[C@@H]3[C@@]4(C)CC[C@H](O)C(C)(C)[C@@H]4CC[C@@]3(C)[C@]1(C)CC2)C(=O)O (some centres not stated) |  |  |  | > 10 µM |  | 22% | 
3 | COC(=O)C(NC(=O)[C@]12CC[C@@H](C)[C@H](C)[C@H]1C1=CC[C@@H]3[C@@]4(C)CC[C@H](OC(C)=O)C(C)(C)[C@@H]4CC[C@@]3(C)[C@]1(C)CC2)C(C)O (some centres not stated) |  |  |  | 6.86 µM |  | 55.9% | 
4 | CCC(C)C(NC(=O)[C@]12CC[C@@H](C)[C@H](C)[C@H]1C1=CC[C@@H]3[C@@]4(C)CC[C@H](O)C(C)(C)[C@@H]4CC[C@@]3(C)[C@]1(C)CC2)C(=O)O (some centres not stated) | > 10 µM | 5.01% |  | > 10 µM |  | 16.8% | 
5 | COC(=O)C(Cc1ccc(O)cc1)NC(=O)[C@]12CC[C@@H](C)[C@H](C)[C@H]1C1=CC[C@@H]3[C@@]4(C)CC[C@H](OC(C)=O)C(C)(C)[C@@H]4CC[C@@]3(C)[C@]1(C)CC2 (some centres not stated) |  |  | 41.6% | 9.04 µM | > 10 µM | 51.5% | 
6 | C[C@H]1[C@H](C)CC[C@]2(C(=O)O)CC[C@]3(C)C(=CC[C@@H]4[C@@]5(C)CC[C@H](O)C(C)(C)[C@@H]5CC[C@]43C)[C@H]12 [URSOLIC ACID] | > 10 µM | 9.06% | 10.2% | > 10 µM | > 10 µM | 12.4% | 
7 | CC(=O)O[C@H]1C(=O)[C@@]2(C)[C@H]([C@H](OC(=O)c3ccccc3)[C@]3(O)C[C@H](OC(=O)[C@H](O)[C@@H](NC(=O)c4ccccc4)c4ccccc4)C(C)=C1C3(C)C)[C@]1(OC(C)=O)CO[C@@H]1C[C@@H]2O [PACLITAXEL] | 0.001 µM |  |  |  | 0.016 µM |  | 
8 | COC(=O)C(Cc1ccccc1)NC(=O)[C@]12CC[C@@H](C)[C@H](C)[C@H]1C1=CC[C@@H]3[C@@]4(C)CC[C@H](OC(C)=O)C(C)(C)[C@@H]4CC[C@@]3(C)[C@]1(C)CC2 (some centres not stated) |  |  |  | > 10 µM |  | 32.9% | 
9 | COC(=O)CNC(=O)[C@]12CC[C@@H](C)[C@H](C)[C@H]1C1=CC[C@@H]3[C@@]4(C)CC[C@H](OC(C)=O)C(C)(C)[C@@H]4CC[C@@]3(C)[C@]1(C)CC2 |  |  | 17.9% | 4.86 µM | > 10 µM | 61.7% | 
10 | CC(=O)O[C@H]1CC[C@]2(C)[C@H]3CC=C4[C@@H]5[C@@H](C)[C@H](C)CC[C@]5(C(=O)O)CC[C@@]4(C)[C@]3(C)CC[C@H]2C1(C)C [O-ACETYLURSOLIC ACID] |  |  |  | > 10 µM |  | 37.8% | 
11 | CC(=O)OCc1ccccc1NC(=O)[C@]12CC[C@@H](C)[C@H](C)[C@H]1C1=CC[C@@H]3[C@@]4(C)CC[C@H](OC(C)=O)C(C)(C)[C@@H]4CC[C@@]3(C)[C@]1(C)CC2 | > 10 µM | 1.19% | 13% | > 10 µM | > 10 µM | 30.5% | 
